Experimental data taken from article PMC7993319 (Clinical and Translational Science, 2020).
Like-named read-outs stand apart in the source and are kept apart here.

Columns and labels:
[1] = cited from earlier work
ALK = details: lactam metabolite, two diastereoisomers; cited from earlier work
[2] = Safety monitoring in the trial; assay type: in vivo, human (patient with ALK‐positive NSCLC)
Summary of the method: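 Safety was monitored by physical examination and laboratory tests on days 1 and 15, with safety visits on days 8 and 29. Triplicate 12-lead recordings were taken predose on day 1 (before the oral CYP3A inhibitor, 150 mg q.d. from day 2) and on days 8 and 15 of co-treatment with the ALK inhibitor. QT was corrected by Fridericia.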

[3] = assay type: in vivo, human (patients with ALK‐positive NSCLC); details: for Crizotinib Cmin,ss: enrolled patient; for AUC(0-t): human, oral, Crizotinib AUC0–12, enrolled patient
Summary of the method: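 Patients on standard oral ALK inhibitor (250 mg b.i.d., ≥14 days) with trough <310 ng/mL got oral CYP3A inhibitor 150 mg q.d. from day 2 for 14 days. Plasma sampled predose and 0.5–12 h (11 points) on days 1 and 15, plus trough on day 8. LC-MS/MS with ether extraction, isotope-labelled internal standard, 1–5,000 ng/mL. AUC0–12 by noncompartmental analysis.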

NSCLC = details: cited from earlier work
[4] = co‐administration of CYP3A‐inducing rifampin; cited from earlier work

CCc1cc2c(cc1N1CCC(NCCO)CC1)C(C)(C)c1[nH]c3cc(C#N)ccc3c1C2=O [M4]
Activity of metabolite relative to alectinib [1]: equipotently active

C[C@@H](Oc1cc(-c2cnn(C3CCNC(=O)C3)c2)cnc1N)c1c(Cl)ccc(F)c1Cl (some centres unmarked) [PF‐06260182]
ALK‐inhibiting activity (ALK): 4–8%

CCc1cc2c(cc1N1CCC(N3CCOCC3)CC1)C(C)(C)c1[nH]c3cc(C#N)ccc3c1C2=O [alectinib]
Increase of combined AUC of alectinib and the M4 metabolite ([1]; administration of the CYP3A inhibitor posaconazole): 36% | CYP3A contribution to clearance ([1]; alectinib): 40–50%

CC(C)c1nc(CN(C)C(=O)N[C@@H](CCN2CCOCC2)C(=O)N[C@H](CC[C@H](Cc2ccccc2)NC(=O)OCc2cncs2)Cc2ccccc2)cs1 [cobicistat]
QTcF ([2]; day 8 of cobicistat treatment, with crizotinib): 410 ms | Heart rate ([2]; day 15, crizotinib plus cobicistat): 54 bpm | QTcF ([2]; day 15 of cobicistat treatment, with crizotinib): 413 ms | Safety signals / adverse events ([2]; single patient, crizotinib 250 mg b.i.d. plus cobicistat 150 mg q.d. for 14 days): No safety signals occurred | Laboratory changes ([2]; single patient, crizotinib plus cobicistat): no significant laboratory changes except a grade I increase in transaminases

C[C@@H](Oc1cc(-c2cnn(C3CCNCC3)c2)cnc1N)c1c(Cl)ccc(F)c1Cl [crizotinib]
Mean crizotinib Cmin,ss at screening ([3]; 7 screened patients, oral crizotinib 250 mg b.i.d., steady state, plasma): 279 ± 77 ng/mL | AUC0–12 ratio ([3]; crizotinib with cobicistat (14 days) vs baseline): 1.78 | Crizotinib Cmin,ss ([3]; day 1, before cobicistat, crizotinib 250 mg b.i.d.): 158 ng/mL | Crizotinib Cmin,ss ([3]; day 8, with oral cobicistat 150 mg q.d.): 308 ng/mL | AUC(0-t) ([3]; plasma, after 14 days of cobicistat treatment): 3920 ng·h/mL | AUC(0-t) ([3]; plasma, baseline (before cobicistat), steady state): 2210 ng·h/mL | Underexposed patients (Cmin,ss < 310 ng/mL) ([3]; unselected NSCLC population screened (5 of 7 patients)): 71% | Increase of crizotinib AUC0–12 ([3]; with cobicistat for 14 days vs before cobicistat): 78% | QTcF ([2]; before cobicistat treatment, on crizotinib, triplicate ECG): 394 ms | Heart rate ([2]; day 1, before cobicistat, on crizotinib): 56 bpm | Hazard ratio (progression-free survival model) (NSCLC; lowest quartile vs. the combined upper three quartiles, 90% confidence interval: 1.62–6.36): 3.2 | ORR (NSCLC; quartile with the highest Cmin,ss): 60–75% | ORR (NSCLC; quartile with the lowest Cmin,ss (< 310 ng/mL)): 24–47% | Decrease of crizotinib AUC [4]: 72%
